Screening data (PubChem)
The list is not random: actives were taken first. Their share in the collection is about 2.5%.
Efflux pump mplx – antifungal efflux pump inhibition, Nile Red retention; S. cerevisiae Candida pump triplex; inhibition, % at 10 µM; 330,000 tested, 0.44% active; AID 485275;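 active = plate passing quality check with inhibition over a set limit, or well fluorescence over plate mean plus 4 SD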;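 also: Nile Red retained in pooled yeast measured as flow cytometry median fluorescence; 0% = buffer negative control and 100% = Enniatin B positive control; higher means more Nile Red kept so more efflux inhibition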
ABCB1 inh – blocks JC-1 efflux by human ABCB1 transporter | 190,000 tested, 0.067% active | P08183 | CCRF-Adr cells, flow cytometry | inhibition, % at 6.6 µM; in the data active = inhibition above about 40%;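 also: 0% = vehicle and 100% = reference inhibitor; higher value means more JC-1 retained so stronger ABCB1 efflux block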
Target sequence (P08183 whole entry, looked up): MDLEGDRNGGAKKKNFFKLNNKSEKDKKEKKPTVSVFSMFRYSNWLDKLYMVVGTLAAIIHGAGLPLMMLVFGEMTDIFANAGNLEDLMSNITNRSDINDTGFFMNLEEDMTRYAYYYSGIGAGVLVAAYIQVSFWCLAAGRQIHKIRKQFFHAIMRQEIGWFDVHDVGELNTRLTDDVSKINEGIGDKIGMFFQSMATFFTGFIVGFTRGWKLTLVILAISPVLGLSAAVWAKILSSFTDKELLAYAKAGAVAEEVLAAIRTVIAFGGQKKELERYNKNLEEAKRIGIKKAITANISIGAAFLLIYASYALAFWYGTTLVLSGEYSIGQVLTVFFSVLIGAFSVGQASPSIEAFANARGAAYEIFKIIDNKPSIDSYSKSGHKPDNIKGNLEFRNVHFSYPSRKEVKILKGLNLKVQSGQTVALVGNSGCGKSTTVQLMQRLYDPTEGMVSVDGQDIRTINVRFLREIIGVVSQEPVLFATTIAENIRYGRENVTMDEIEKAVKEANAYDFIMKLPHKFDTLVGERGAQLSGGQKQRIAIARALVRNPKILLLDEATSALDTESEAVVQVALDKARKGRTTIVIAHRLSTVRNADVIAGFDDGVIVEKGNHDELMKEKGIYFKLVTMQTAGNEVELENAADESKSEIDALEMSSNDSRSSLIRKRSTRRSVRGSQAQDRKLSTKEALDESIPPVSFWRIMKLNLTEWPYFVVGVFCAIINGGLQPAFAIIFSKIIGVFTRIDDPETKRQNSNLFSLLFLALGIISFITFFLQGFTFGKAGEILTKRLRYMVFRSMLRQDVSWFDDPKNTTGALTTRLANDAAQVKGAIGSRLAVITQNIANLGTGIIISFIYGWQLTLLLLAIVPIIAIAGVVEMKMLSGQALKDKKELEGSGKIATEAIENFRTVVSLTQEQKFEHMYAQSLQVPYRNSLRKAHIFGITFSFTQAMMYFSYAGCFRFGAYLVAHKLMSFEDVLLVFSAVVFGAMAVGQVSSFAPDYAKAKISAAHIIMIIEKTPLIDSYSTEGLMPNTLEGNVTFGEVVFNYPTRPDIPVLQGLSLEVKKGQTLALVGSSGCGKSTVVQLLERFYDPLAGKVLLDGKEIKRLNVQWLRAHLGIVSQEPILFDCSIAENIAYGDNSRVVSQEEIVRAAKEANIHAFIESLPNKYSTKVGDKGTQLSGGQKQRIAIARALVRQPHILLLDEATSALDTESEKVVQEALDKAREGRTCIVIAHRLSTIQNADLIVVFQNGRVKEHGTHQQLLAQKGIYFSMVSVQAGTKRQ
MEKK2wt PB1 HTS – raises or lowers MEK5 binding to wildtype human MEKK2 PB1 domain; 290,000 tested, 1.1% active; bead flow cytometry, Alexa488-MEK5 binding to MEKK2 WT; actives lie on both sides; Q9Y2U5; binding response (% of control), % at 10 µM; in the data active = binding response below about 67% or above about 130%
MEKK2 mut-MEK5 – signal of MEK5 binding to mutant human MEKK2 PB1 domain. percent response, % at 10 µM. bead flow cytometry, Alexa488-MEK5 binding to MEKK2 mutant. AID 1530. 290,000 tested, 0.35% active; in the data active = percent response above about 24%, passing the limit was not always enough
MEKK3 PB1 HTS – raises or lowers MEK5 binding to the human MEKK3 PB1 domain; Q99759; bead-based flow cytometry, Alexa488-MEK5 binding to MEKK3; actives lie on both sides; 0 = blocked by unlabeled MEK5, 100 = vehicle; binding response (% of control), % at 10 µM; 290,000 tested, 1.4% active; AID 1529;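 active = binding response more than 3 SD above or below the average of its plate-row segment, actives on both sides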;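 also: Alexa488 bead fluorescence after subtracting the streptavidin-only scavenger bead signal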
ABCG2 block – blocks JC-1 efflux by human ABCG2 transporter | Q9UNQ0 | IgMXP3 cells, flow cytometry | inhibition, % at 6.6 µM | 190,000 tested, 0.1% active;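 active = inhibition above 80%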;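 also: 0% = DMSO and 100% = nicardipine control wells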
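Read-out basis: Efflux inhibition in percent versus controls | Test system: ABCG2 IgMXP3 and barcoded ABCB1 CCRF-Adr cell mix | Quantity: 3 million cells/mL in well | Schedule: 10 min at 25 °C | Control set: Nicardipine as high control, DMSO as low control | Reagent: JC-1 as fluorescent efflux pump substrate | Signal: Flow cytometry of retained JC-1 fluorescence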
MEKK2wt confirm – raises or lowers MEK5 binding to wildtype human MEKK2, retest. shares compounds with MEKK3 PB1 HTS. bead flow cytometry, Alexa488-MEK5 binding to MEKK2 WT; actives lie on both sides. binding response (% of control), % at 10 µM. 5,900 tested, 2.4% active. AID 1892; in the data active = binding response below about 16% or above about 210%; inactive = in between
MEKK2mut-MEK5 – signal of MEK5 binding to mutant human MEKK2, retest; shares compounds with MEKK3 PB1 HTS; bead flow cytometry, Alexa488-MEK5 binding to MEKK2 mutant; percent response, % at 10 µM; 5,900 tested, 2% active; AID 1893; in the data active = percent response mostly above about 71%, no sharp cut-off; inactive = mostly below about 38%;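 also: higher means compound restores mutant binding toward wildtype level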
MEKK3-MEK5 inh – confirmation of inhibitors of MEK5 binding to human MEKK3; AID 1894; bead flow cytometry, Alexa488-MEK5 binding to MEKK3; active compounds read low; binding response (% of control), % at 10 µM; shares compounds with MEKK3 PB1 HTS; 5,900 tested, 1.8% active;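 active = binding response below 72% of control, or above a set upper limit, though filed actives all read lower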;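 also: 100% = DMSO only wells and 0% = binding blocked by excess unlabeled MEK5; lower values mean stronger disruption of MEK5 binding to MEKK3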
* marks the source's active call; other numbers are inactive results; [ ] = dose if it differs, or a comment.

For N#C/C(=N\Nc1ccc(Cl)c(Cl)c1)C(=O)C1CC1 the results were Efflux pump mplx 0, MEKK2wt PB1 HTS 45*[inhibitor], MEKK2 mut-MEK5 -8, MEKK3 PB1 HTS 45*[inhibitor], MEKK2wt confirm 94, MEKK2mut-MEK5 -2 and MEKK3-MEK5 inh 99.
For CC1CC(C)CN(CCCNC(=O)CN2C(=O)COc3ccc(S(=O)(=O)N4CCOCC4)cc32)C1 (stereo not drawn) the results were Efflux pump mplx 0, MEKK2wt PB1 HTS 104, MEKK2 mut-MEK5 4 and MEKK3 PB1 HTS 102.
Screening Cc1ccc(CN2C3CCCC2CC(NC(=O)c2ccc(C)cc2)C3)cc1 (stereo not drawn) returned Efflux pump mplx 0, ABCB1 inh 2, MEKK2wt PB1 HTS 200*, MEKK2 mut-MEK5 52*, MEKK3 PB1 HTS 144*, ABCG2 block 2, MEKK2wt confirm 116, MEKK2mut-MEK5 18 and MEKK3-MEK5 inh 101.
`COc1cc2[nH]c3c(Cl)ncnc3c2cc1OC` gave Efflux pump mplx 0, ABCB1 inh 2, MEKK2wt PB1 HTS 94, MEKK2 mut-MEK5 1, MEKK3 PB1 HTS 71*[inhibitor], ABCG2 block 8, MEKK2wt confirm 108, MEKK2mut-MEK5 14 and MEKK3-MEK5 inh 103.
Cc1cc(C)n(-c2nc(SCC(=O)O)c3c4c(sc3n2)COC(C)(C)C4)n1 was read as Efflux pump mplx 0, MEKK2wt PB1 HTS 105, MEKK2 mut-MEK5 4 and MEKK3 PB1 HTS 102.
For CN(C)c1ccc(/C=C/c2ccc3c4ccccc4ccc3[n+]2-c2ccccc2)cc1 the results were ABCB1 inh 0, MEKK2wt PB1 HTS 41*, MEKK2 mut-MEK5 -33, MEKK3 PB1 HTS 18*[inhibitor], ABCG2 block 0, MEKK2wt confirm 138, MEKK2mut-MEK5 56 and MEKK3-MEK5 inh 81.
`O=C(CNC(=O)C1COc2ccccc2O1)Nc1ccc(F)c(F)c1` (stereo not drawn) gave Efflux pump mplx 0.
N#CC(C#N)=C1C=CC=CN1/C(=C\c1ccco1)C(=O)c1ccc(Br)cc1 was read as Efflux pump mplx 1, ABCB1 inh -1, MEKK2wt PB1 HTS 106, MEKK2 mut-MEK5 1, MEKK3 PB1 HTS 137*, ABCG2 block -3, MEKK2wt confirm 100, MEKK2mut-MEK5 -2 and MEKK3-MEK5 inh 102.
Screening COc1cc(CCC(=O)OCC(=O)Nc2nc(C)c(Cl)cc2Cl)cc(OC)c1OC returned Efflux pump mplx 0, ABCB1 inh 1, MEKK2wt PB1 HTS 12*[inhibitor], MEKK2 mut-MEK5 -32, MEKK3 PB1 HTS 102, ABCG2 block 4, MEKK2wt confirm 95, MEKK2mut-MEK5 -10 and MEKK3-MEK5 inh 97.
`O=S(=O)(/C=C/c1ccccc1)N1CCN(c2ccc(F)cc2)CC1` gave Efflux pump mplx 0, ABCB1 inh 0, MEKK2wt PB1 HTS 82, MEKK2 mut-MEK5 -10, MEKK3 PB1 HTS 74*[inhibitor], ABCG2 block 1, MEKK2wt confirm 105, MEKK2mut-MEK5 5 and MEKK3-MEK5 inh 105.
Screening CC1CCc2cc(F)ccc2N1C(=O)c1ccc2c(c1)OCO2 (stereo not drawn) returned Efflux pump mplx 0, ABCB1 inh 1, MEKK2wt PB1 HTS 105, MEKK2 mut-MEK5 2, MEKK3 PB1 HTS 104 and ABCG2 block 2.
For CC(C(=O)O)N1CCCCC1 (stereo not drawn) the results were Efflux pump mplx 0, MEKK2wt PB1 HTS 102, MEKK2 mut-MEK5 2 and MEKK3 PB1 HTS 105.
`Cc1ccc(OCCC(=O)OCC(=O)Nc2cc(C)nn2-c2ccccc2)cc1` gave Efflux pump mplx 0, MEKK2wt PB1 HTS 100, MEKK2 mut-MEK5 0 and MEKK3 PB1 HTS 100.
`CC1CCCN(CCOCCSc2ccccc2)C1` (stereo not drawn) gave Efflux pump mplx 0, ABCB1 inh 0, MEKK2wt PB1 HTS 103, MEKK2 mut-MEK5 0, MEKK3 PB1 HTS 133*, ABCG2 block 6, MEKK2wt confirm 101, MEKK2mut-MEK5 -11 and MEKK3-MEK5 inh 95.
`Cn1cccc1/C=C1\SC(=S)N(NC(=O)c2ccccc2)C1=O` gave Efflux pump mplx 0, ABCB1 inh 0, MEKK2wt PB1 HTS 83, MEKK2 mut-MEK5 -3, MEKK3 PB1 HTS 87 and ABCG2 block 2.
For CCOC(=O)c1nc2cc3n(c(CC(C)C)c-2c1C)CC(C)=C3C the results were Efflux pump mplx 0, ABCB1 inh 1, MEKK2wt PB1 HTS 97, MEKK2 mut-MEK5 4, MEKK3 PB1 HTS 96 and ABCG2 block 2.
For CCCCc1nnc(NC(=O)CSc2nc(O)c(-c3ccccc3)c(=O)[nH]2)s1 the results were Efflux pump mplx 0, ABCB1 inh 4, MEKK2 mut-MEK5 533*, MEKK3 PB1 HTS 117, ABCG2 block 6, MEKK2wt confirm 102, MEKK2mut-MEK5 0 and MEKK3-MEK5 inh 103.
Screening Cn1c(=O)n(Cc2ccc(Cl)cc2)c(=O)c2c1nc1n2CCN1Cc1ccco1 returned Efflux pump mplx 0, ABCB1 inh 1, MEKK2wt PB1 HTS 113, MEKK2 mut-MEK5 5, MEKK3 PB1 HTS 109 and ABCG2 block 7.
`COc1cc(/C=N/N2CCN(C3c4ccccc4-c4ccccc43)CC2)cc(OC)c1OC` gave Efflux pump mplx 0, ABCB1 inh 2, MEKK2wt PB1 HTS 106, MEKK2 mut-MEK5 -1, MEKK3 PB1 HTS 130*, ABCG2 block 2, MEKK2wt confirm 109, MEKK2mut-MEK5 3 and MEKK3-MEK5 inh 105.
For O=C(CSc1nnc(Cn2cnc3ccccc32)o1)Nc1cccc2ccccc12 the results were Efflux pump mplx 0, ABCB1 inh -6, MEKK2wt PB1 HTS 19*[inhibitor], MEKK2 mut-MEK5 -15, MEKK3 PB1 HTS 13*[inhibitor], ABCG2 block -6, MEKK2wt confirm 99, MEKK2mut-MEK5 4 and MEKK3-MEK5 inh 104.
For COc1ccc(/C=C2\CCOC2=O)cc1 the results were Efflux pump mplx 0, ABCB1 inh 0, MEKK2wt PB1 HTS 95, MEKK2 mut-MEK5 4, MEKK3 PB1 HTS 94 and ABCG2 block 0.
`Cc1nnc(N2CCOCC2)c2nn(-c3ccccc3)c(C)c12` gave Efflux pump mplx 0, ABCB1 inh 1, MEKK2wt PB1 HTS 105, MEKK2 mut-MEK5 3, MEKK3 PB1 HTS 114 and ABCG2 block 4.
